ChEMBL document CHEMBL4270548, “Discovery of a potent glucokinase activator with a favorable liver and pancreas distribution pattern for the treatment of type 2 diabetes mellitus” (Eur J Med Chem, 2018)
Values after ≈ are worked out from the molar mass of the structure shown. Active and inactive are the calls of the source. The rule behind the calls is not given here.

Assays:
[1] = Aqueous solubility of the compound in phosphate buffered saline at pH 7.4 at 8 to 2000 uM by nephelometric method; type: physicochemical
Procedure, shortened: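 Compound serial dilutions (8 µM–2 mM, before addition to buffer) transferred into PBS pH 7.4 (5 µL into 95 µL). Solubility read by nephelometry. Only wells with blank below mean blank + 2SD were used.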

[2] = molecular target: T1, Hexokinase-4 (Homo sapiens) (UniProt P35557); assay: Activation of human glucokinase assessed as conversion of D-glucose to D-glucose-6-phosphate at 10 uM preincubated for 10 mins followed by 5 mM glucose addition measured for 5 mins at 30 secs time interval by G6PDH/NADP coupled assay relative to control
T1 sequence (whole entry): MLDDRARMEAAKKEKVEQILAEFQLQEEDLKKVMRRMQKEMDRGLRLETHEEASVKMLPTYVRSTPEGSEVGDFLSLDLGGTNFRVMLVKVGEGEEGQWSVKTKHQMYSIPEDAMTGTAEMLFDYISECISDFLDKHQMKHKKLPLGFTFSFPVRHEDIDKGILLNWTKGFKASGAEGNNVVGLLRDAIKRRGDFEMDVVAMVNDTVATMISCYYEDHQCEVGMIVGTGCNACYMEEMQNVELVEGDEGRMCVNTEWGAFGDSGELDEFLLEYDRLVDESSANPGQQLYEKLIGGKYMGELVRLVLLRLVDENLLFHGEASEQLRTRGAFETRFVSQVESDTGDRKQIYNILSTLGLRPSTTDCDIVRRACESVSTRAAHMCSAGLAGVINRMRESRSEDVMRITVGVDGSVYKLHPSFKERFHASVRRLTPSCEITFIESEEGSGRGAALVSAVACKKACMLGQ
Procedure, shortened: (§1)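 Human GK in 25 mM HEPES pH 7.1, 25 mM KCl, 2 mM MgCl2, 1 mM NADP, 1 mM DTT, 2 U/mL G6PDH and 5 mM D-glucose. Compound at 10 µM preincubated 10 min at room temperature. Started with 20 mM ATP (added stock). A340 read every 30 s for 5 min, slope from the first 3 min. Fold over DMSO, or relative scale (DMSO 0, 10 µM reference activator 1). Mean ± SEM, n = 3.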

[3] = molecular target: T1, Hexokinase-4 (Homo sapiens); assay: Activation of human glucokinase assessed as conversion of D-glucose to D-glucose-6-phosphate at 10 uM preincubated for 10 mins […] measured for 5 mins at 30 secs time interval by G6PDH/NADP coupled assay relative to RO0281675; procedure, shortened: as §1
hERG (KCNH2) = hERG (KCNH2) (Homo sapiens, UniProt Q12809); assay: Inhibition of [3H]-dofetilide binding to human ERG expressed in HEK293 cell membranes at 30 uM after 1 hr by scintillation proximity assay relative to control; conditions: HEK293 cell membranes that express hERG, probe [3H]-dofetilide
Chain of hERG (KCNH2) (Q12809 whole entry): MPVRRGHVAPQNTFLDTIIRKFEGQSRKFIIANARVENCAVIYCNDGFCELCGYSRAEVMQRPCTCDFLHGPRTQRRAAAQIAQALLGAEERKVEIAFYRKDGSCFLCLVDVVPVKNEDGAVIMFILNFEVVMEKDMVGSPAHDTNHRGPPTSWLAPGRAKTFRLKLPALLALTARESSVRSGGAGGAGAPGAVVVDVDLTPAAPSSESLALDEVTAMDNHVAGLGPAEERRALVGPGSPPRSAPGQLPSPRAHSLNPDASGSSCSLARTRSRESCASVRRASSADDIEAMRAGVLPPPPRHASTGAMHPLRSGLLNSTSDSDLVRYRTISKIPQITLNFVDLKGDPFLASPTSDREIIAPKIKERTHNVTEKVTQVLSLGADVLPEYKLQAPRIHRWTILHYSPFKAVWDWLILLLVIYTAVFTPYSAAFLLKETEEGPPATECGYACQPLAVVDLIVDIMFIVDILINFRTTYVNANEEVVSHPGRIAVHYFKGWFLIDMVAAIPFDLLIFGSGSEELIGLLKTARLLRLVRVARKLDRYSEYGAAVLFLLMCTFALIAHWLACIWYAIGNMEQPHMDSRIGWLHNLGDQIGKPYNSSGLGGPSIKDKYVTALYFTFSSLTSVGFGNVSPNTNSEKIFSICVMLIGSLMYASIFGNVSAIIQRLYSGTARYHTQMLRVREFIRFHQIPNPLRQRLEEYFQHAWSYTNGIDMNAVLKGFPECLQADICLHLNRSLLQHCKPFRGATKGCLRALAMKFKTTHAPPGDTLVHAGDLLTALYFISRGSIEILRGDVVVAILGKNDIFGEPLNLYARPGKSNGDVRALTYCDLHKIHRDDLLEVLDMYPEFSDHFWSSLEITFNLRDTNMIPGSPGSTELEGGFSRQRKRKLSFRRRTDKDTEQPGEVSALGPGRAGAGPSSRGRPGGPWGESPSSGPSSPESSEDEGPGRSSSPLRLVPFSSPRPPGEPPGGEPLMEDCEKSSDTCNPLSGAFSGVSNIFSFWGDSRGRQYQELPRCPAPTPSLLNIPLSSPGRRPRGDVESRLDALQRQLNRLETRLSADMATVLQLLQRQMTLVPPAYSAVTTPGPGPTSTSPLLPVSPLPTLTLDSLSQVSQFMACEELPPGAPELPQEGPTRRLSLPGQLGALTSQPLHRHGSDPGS
Procedure, shortened: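 hERG-HEK293 membranes with 10 nM final [3H]-dofetilide and poly-L-lysine SPA beads in 50 mM Tris-Cl, 1.0 mM MgCl2, 10 mM KCl, pH 7.4. Shaken 1 h, beads settled 3 h, then scintillation counting. Normalized to DMSO (0%) and E-4031 (100% inhibition). Single-point at 30 µM, mean ± SEM, n = 3.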

Mus musculus [4] = assay: Antidiabetic activity in C57BL/6J mouse assessed as reduction in blood glucose AUC (0 to 120 mins) at 30 mg/kg, po dosed 30 minutes prior to glucose challenge by OGTT relative to control; type: functional; parameters: scale not given: the % may be the effect or the level left
Procedure, shortened: (§2)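 Fasted male C57BL/6J or ob/ob mice (8 weeks, n = 8/group) dosed orally in 0.5% methylcellulose 15 or 30 min before a 2 g/kg oral glucose load. Tail vein glucose measured by glucometer at −15 or −30, 0, 20, 40, 60, 90 and 120 min. Incremental glucose AUC0-120 min compared with vehicle. Mean ± SEM, Dunnett's test.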

Mus musculus [5] = assay: Antidiabetic activity in po dosed C57BL/6J mouse assessed as reduction in blood glucose level administered 15 mins prior to glucose challenge measured up to 120 mins post dose by OGTT; type: functional, organism-based; procedure, shortened: as §2
[6] = Cmax in mouse at 30 mg/kg, po administered as single dose by LC/MS/MS analysis; conditions: in vivo
Mus musculus [7] = assay: Antidiabetic activity in po dosed ob/ob mouse assessed as reduction in blood glucose level administered for 15 to 30 mins prior to glucose challenge measured up to 120 mins post dose by OGTT; type: functional, organism-based; procedure, shortened: as §2
Mus musculus [8] = assay: Antidiabetic activity in ob/ob mouse assessed as reduction in plasma glucose level at 10 to 30 mg/kg, po bid administered for 14 days measured at post last dose by glucometric method; type: functional, organism-based
Procedure, shortened: (§3)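 Male ob/ob mice (9 weeks) dosed orally twice daily for 4 weeks, vehicle 0.5% MC. Plasma glucose measured by portable glucometer at 2 and 4 weeks. Liver TG assessed at the end of treatment. Mean ± SEM (n = 10), Dunnett's test versus vehicle.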

Mus musculus [9] = assay: Antidiabetic activity in ob/ob mouse assessed as reduction in plasma glucose level at 10 to 30 mg/kg, po bid administered for 28 days measured at post last dose by glucometric method; type: functional, organism-based; procedure, shortened: as §3
Mus musculus [10] = assay: Antidiabetic activity in po dosed C57BL/6J mouse assessed as reduction in blood glucose level administered for 15 to 30 mins prior to glucose challenge measured up to 120 mins post dose by OGTT; type: functional, organism-based; procedure, shortened: as §2
Mus musculus [11] = assay: Antidiabetic activity in C57BL/6J mouse assessed as increase in insulin secretion at 100 mg/kg, po measured up to 60 mins by ELISA; type: functional, organism-based
Procedure, shortened: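 Male C57BL/6J mice (8 weeks) fasted 2 h, then dosed orally at time 0 (n = 8/group). Tail vein insulin measured at 0, 30 and 60 min by ultra-sensitive mouse insulin ELISA. Mean ± SEM, Dunnett's test.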

Row | Structure (SMILES) | solubility kinetic [1] [µM] | fold change (FC) [2] | fold change (FC) [3] | inhibition at 1 h, 30 µM (hERG (KCNH2)) [%] | other results
1 | Cc1sc([C@H]2CCCN2C(=O)CN(C)C)cc1C(=O)Nc1ncc(Cl)s1.Cl | 1.95 | 4.99 | 0.381 | – | –
2 | Cc1sc([C@@H]2CCCN2C(=O)CN(C)CCC(=O)O)cc1C(=O)Nc1ncc(F)s1 | – | 7.26 | 0.686 | 49 | –
3 | Cc1sc(C2CCCN2C(=O)CN(C)CC(=O)O)cc1C(=O)Nc1ncc(Cl)s1.Cl (stereo unspecified) | – | 8.35 | 0.718 | 11 | Activity (Mus musculus [4]): 82%
4 | Cc1sc([C@@H]2CCCN2C(=O)CN(C)C)cc1C(=O)Nc1ncc(Cl)s1.Cl | 7.81 | 10.4 | 0.65 | 101 | Activity (Mus musculus [5]): Active; Cmax [6]: > 9 µM
5 | Cc1sc(-c2ccccc2C(N)=O)cc1C(=O)Nc1nc2c(s1)CCC2 | 1.95 (≈ 0.748 µg/mL) | 6.23 | 0.699 | – | Cmax [6]: < 1 µM
6 | Cc1sc(C2CCCN2C(=O)CN(C)C)cc1C(=O)Nc1nccs1 (stereo unspecified) | 7.81 (≈ 2.96 µg/mL) | 4.7 | 0.38 | – | –
7 | Cc1sc(C2CCCN2C(=O)CN(C)CCCC(=O)O)cc1C(=O)Nc1ncc(F)s1 (stereo unspecified) | – | 6.86 | 0.61 | 78 | –
8 | Cc1sc(C2CCCN2C(=O)CNCC(=O)O)cc1C(=O)Nc1ncc(Cl)s1 (stereo unspecified) | – | 4.75 | 0.438 | 28 | –
9 | Cc1sc(C2CCCN2C(=O)CNS(C)(=O)=O)cc1C(=O)Nc1ncc(Cl)s1 (stereo unspecified) | – | 6.21 | 0.46 | 16 | –
10 | Cc1sc([C@@H]2CCCN2C(=O)[C@H](C)N(C)CC(=O)O)cc1C(=O)Nc1ncc(F)s1 | – | 8.8 | 0.832 | 4 | –
11 | CC(=O)N(C)CC(=O)N1CCCC1c1cc(C(=O)Nc2ncc(Cl)s2)c(C)s1 (stereo unspecified) | – | 2.57 | 0.118 | – | –
12 | Cc1sc(C2CCCN2C(=O)CN(C)CCC(=O)O)cc1C(=O)Nc1ncc(F)s1.Cl (stereo unspecified) | – | 4.89 | 0.466 | 17 | Activity (Mus musculus [4]): 47%
13 | Cc1sc(C2CCCN2C(=O)CN(C)CCCCC(=O)O)cc1C(=O)Nc1ncc(F)s1 (stereo unspecified) | – | 6.95 | 0.619 | 77 | –
14 | Cc1sc(N2CCCCC2=O)cc1C(=O)Nc1nc2c(s1)CCC2 | 0.98 (≈ 0.354 µg/mL) | 2.96 | 0.235 | – | –
15 | CC(=O)NCC(=O)N1CCCC1c1cc(C(=O)Nc2ncc(Cl)s2)c(C)s1 (stereo unspecified) | – | 5.32 | 0.395 | 3 | –
16 | Cc1sc(-c2ccccc2C(=O)NCCN(C)C)cc1C(=O)Nc1nc2c(s1)CCC2 | 1.95 (≈ 0.887 µg/mL) | 4.31 | 0.428 | – | –
17 | CCN(CC(=O)O)CC(=O)N1CCC[C@H]1c1cc(C(=O)Nc2ncc(F)s2)c(C)s1 [listing 1 of 2 here] | – | – | – | -1 | –
18 | Cc1sc(C2CCCN2C(=O)CCN)cc1C(=O)Nc1nccs1 (stereo unspecified) | 15.6 (≈ 5.69 µg/mL) | 2.86 | 0.175 | – | –
19 | CCN(CC(=O)O)CC(=O)N1CCC[C@H]1c1cc(C(=O)Nc2ncc(F)s2)c(C)s1 [listing 2 of 2 here] | – | 8.6 | 0.87 | – | Activity (Mus musculus [7]): Dose-dependent effect; Activity (Mus musculus [8]): Active; Activity (Mus musculus [9]): Active; Activity (Mus musculus [10]): Dose-dependent effect; Activity (Mus musculus [11]): Active
20 | Cc1sc(C2CCCN2C(=O)CN(C)S(C)(=O)=O)cc1C(=O)Nc1ncc(Cl)s1 (stereo unspecified) | – | 3.24 | 0.168 | – | –
21 | CC(=O)N1CCCC1c1cc(C(=O)Nc2nc3c(s2)CCC3)c(C)s1 (stereo unspecified) | 7.81 (≈ 2.93 µg/mL) | 2.53 | 0.187 | – | –
22 | Cc1sc(C2CCCN2C(=O)CN)cc1C(=O)Nc1nccs1 (stereo unspecified) | 7.81 (≈ 2.74 µg/mL) | 3.67 | 0.293 | – | –
23 | Cc1sc(-c2ccccc2C(=O)NCCO)cc1C(=O)Nc1nc2c(s1)CCC2 | 0.98 (≈ 0.419 µg/mL) | 3.89 | 0.373 | – | –
24 | Cc1sc(N2CCCC2=O)cc1C(=O)Nc1nc2c(s1)CCC2 | 3.91 (≈ 1.36 µg/mL) | 2.41 | 0.168 | – | –
25 | Cc1sc(-c2ccccc2C(=O)NCCC(N)=O)cc1C(=O)Nc1nc2c(s1)CCC2 | 3.91 (≈ 1.78 µg/mL) | 2.56 | 0.187 | – | –
26 | Cc1sc(C2CCCN2C(=O)CN(C)C)cc1C(=O)Nc1ncc(Cl)s1 (stereo unspecified) | 3.91 (≈ 1.61 µg/mL) | 6.81 | 0.598 | – | –
27 | Cc1sc(C2CCCN2C(=O)CN(C)CC(=O)O)cc1C(=O)Nc1ncc(F)s1 (stereo unspecified) | – | 6.92 | 0.71 | -6 | –
28 | Cc1sc(-c2ccccc2C(=O)NCCc2nnn[nH]2)cc1C(=O)Nc1nc2c(s1)CCC2 | 31.3 (≈ 15 µg/mL) | 0.84 | -0.019 | – | –
29 | Cc1sc(C2CCCN2C(=O)CCN)cc1C(=O)Nc1nc2c(s1)CCC2 (stereo unspecified) | 0.98 (≈ 0.396 µg/mL) | 3.46 | 0.274 | – | –
30 | CC(=O)N1CCCCC1c1cc(C(=O)Nc2nc3c(s2)CCC3)c(C)s1 (stereo unspecified) | 0.98 (≈ 0.382 µg/mL) | 1.13 | 0.017 | – | –
